In ChEMBL document CHEMBL1134609, “Dinuclear alkyldiamine platinum antitumor compounds: a structure-activity relationship study” (J Med Chem, 2001):

Legend:
[1] = Resistance factor was determined using the ratio of cytotoxicity of both the cell lines; format: functional
[2] = tested on: L1210; assay: Cytotoxicity against L1210/0 cell line of murine leukemia; format: functional, cell-based, Mus musculus
Method in brief: (§1)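 Murine leukemia L1210/0 (wild-type) or L1210/2 (cisplatin-resistant) cells in McCoy's 5a + 10% FCS with penicillin/streptomycin; 5 × 10⁴ cells/mL pre-cultured 24 h at 37 °C, 5% CO2. Then treated with at least three platinum concentrations (fresh water stocks diluted in medium). Cells counted in a counting chamber after 72 h. IC50 = concentration reducing growth to 50% of control; each concentration tested in ≥2 independent experiments.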

[3] = tested on: L1210/2; assay: Cytotoxicity in cisplatin-resistant L1210/2 cell lines; format: functional, cell-based, Mus musculus; method in brief: as §1

Sequence	RF [1]	IC50 [2] [µM]	IC50 [3] [µM]
TRANSPLATIN [listing 1 of 2 here]	1.4	–	–
CISPLATIN [listing 1 of 2 here]	–	1.5	4.6
TRANSPLATIN [listing 2 of 2 here]	–	15.7	22
CISPLATIN [listing 2 of 2 here]	3.1	–	–
